Key:
[1] = Inhibition of human recombinant TTR Y78F mutant-mediated fibrillogenesis after 30 mins by turbidimetric assay
In short: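 Recombinant TTR Y78F (4 mg/mL in 20 mM potassium phosphate, 100 mM KCl, 1 mM EDTA, pH 7.6) was preincubated 30 min at 37 °C with 0−40 μM compound (final). Acid fibrillogenesis was started with pH 4.2 acetate buffer, giving final 0.4 mg/mL TTR and 5% DMSO. A340 was read every 1 min for 1.5 h at 37 °C. IC50 came from fitting initial rates to v0 = A + B·exp(−C[I]).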

[2] = species on record: Homo sapiens; assay: Inhibition of human recombinant TTR Y78F mutant-mediated fibrillogenesis at 40 uM after 30 mins by turbidimetric assay relative to control
In short: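 Y78F TTR turbidity assay: 30 min preincubation at 37 °C with 0−40 μM compound, then pH 4.2 acetate buffer (final 0.4 mg/mL TTR, 5% DMSO). A340 was monitored for 1.5 h at 37 °C. Initial rates were fitted to v0 = A + B·exp(−C[I]). RA% is the percentage reduction in fibril formation rate at high inhibitor concentration versus no inhibitor.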

[3] = Binding affinity to human recombinant TTR Y78F mutant after 5 mins by isothermal titration calorimetry
In short: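 Recombinant human TTR Y78F (E. coli-expressed), 20−30 μM in cell, in 100 mM potassium phosphate, KCl, 1 mM EDTA, 5% (v/v) DMSO, pH 7.6, filtered and degassed 5 min. Titrant was 500 μM ligand in the same buffer. One 0.5−1 μL injection, then 1.5−2 μL injections every 150 s, 25 °C. Dilution blanks subtracted; isotherms fitted to a two identical-site model to give Kd.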

Row | Compound | IC50 [1] [µM] | inhibition [2] [%] | Kd [3] [nM]
1 | O=C(O)c1cc(-c2ccc(Cl)cc2Cl)ccc1O | 12.8 | 75 | –
2 | O=C(O)Cc1cc(I)c(Oc2cc(I)c(O)c(I)c2)c(I)c1 [TETRAC] | 4.8 | 93 | –
3 | O=C(O)c1ccccc1Nc1cccc(C(F)(F)F)c1 [FLUFENAMIC ACID] | 6.2 | 89 | 109
4 | O=C(O)c1cc(-c2ccc(F)cc2F)ccc1O [DIFLUNISAL] | 18 | 85 | 1160
5 | Oc1ccc(/C=C/c2cc(O)cc(O)c2)cc1 [RESVERATROL] | 4.5 | 89 | –
6 | O=C(O)c1cc(-c2ccc(F)cc2F)cc(Br)c1O | 5.6 | 88 | 194
7 | CC(C(=O)O)c1ccc(-c2ccccc2)c(F)c1 (stereo not given) [FLURBIPROFEN] | > 100 | 35 | –
8 | N[C@@H](Cc1cc(I)c(Oc2cc(I)c(O)c(I)c2)c(I)c1)C(=O)O [LEVOTHYROXINE] | – | 80 | –
9 | O=C(O)c1ccc(-c2cc(F)cc(F)c2)cc1 | 10.8 | 89 | –
10 | O=C(O)c1cc(-c2ccc(F)cc2F)cc(I)c1O | – | 94 | 87
11 | O=[N+]([O-])c1ccc(O)c([N+](=O)[O-])c1 [2,4-DINITROPHENOL] | 20 | 77 | –
12 | CC/C(=C(/CC)c1ccc(O)cc1)c1ccc(O)cc1 [DIETHYLSTILBESTROL] | 16.6 | 67 | –
13 | O=C(O)c1cc(-c2ccc(F)cc2F)cc(Cl)c1O | 7.5 | 89 | 375
14 | O=C(O)c1ccccc1Nc1cc(Cl)cc(C(F)(F)F)c1 | 6 | 86 | 86
15 | O=C(O)c1ccccc1Nc1cc(I)cc(C(F)(F)F)c1 | 6.4 | 94 | 85
16 | Oc1c(Cl)cc(-c2cc(Cl)c(O)c(Cl)c2)cc1Cl | 2.1 | 100 | –
17 | O=C(O)Cc1ccccc1Nc1c(Cl)cccc1Cl [DICLOFENAC] | 26 | 74 | –
18 | O=C(O)c1cc(-c2ccc(F)cc2F)cc(F)c1O | 7.6 | 87 | 1120
19 | CC1=C(/C=C/C(C)=C/C=C/C(C)=C/C(=O)O)C(C)(C)CCC1 [TRETINOIN] | 8.1 | 100 | –
20 | O=C(O)c1ccccc1Nc1cc(Br)cc(C(F)(F)F)c1 | 5.9 | 91 | 64
21 | O=C(O)c1ccccc1Nc1cc(F)cc(C(F)(F)F)c1 | 6.5 | 91 | 91

Source: ChEMBL document CHEMBL3085733, “Modulation of the fibrillogenesis inhibition properties of two transthyretin ligands by halogenation” (J Med Chem, 2013)
